{"source": "ChEMBL document CHEMBL4513216", "about": "“Probing the Open Global Health Chemical Diversity Library for Multistage-Active Starting Points for Next-Generation Antimalarials” (ACS Infect Dis, 2020)", "data": [{"assay": "Toxicity liver stage against HepG2, at 10uM", "type": "cell-based", "set-up": "test concentration 10 uM, cell line HepG2-A16-CD81EGFP", "conditions": "human, HepG2-A16-CD81EGFP cells; read-out: INHIBITION", "in_short": "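Uninfected HepG2-A16-CD81EGFP cells, 3 × 10^3 per well, 1536-well, plated on prespotted compound at 10 μM final, parasite-free screening media added to match infected plates; puromycin 10 μM positive, DMSO 0.5% negative; run in parallel with 48 h PbLuc assay at 37 °C, 5% CO2; viability by CellTiter-Glo luminescence, normalized to controls.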", "units": {"cytotoxicity at 10 µM": "%"}, "values": [{"smiles": "COCCn1ccnc1C1CCN(C(=O)c2cccc(COC)n2)CC1", "cytotoxicity at 10 µM": 1.62}, {"smiles": "CCOc1cc(C(=O)N2CCCC(n3cncn3)C2)ccc1C", "note": "(stereo unspecified)", "cytotoxicity at 10 µM": -4.35}, {"smiles": "C1CCC(OCCN2CCN(CCOC3CCCCC3)CC2)CC1", "cytotoxicity at 10 µM": -0.434}, {"smiles": "CCN1CCN(c2ccc(C(=O)NCCOC)cc2F)CC1", "cytotoxicity at 10 µM": 1.12}, {"smiles": "Cc1nc(CN2CCN(C(=O)CCc3nc(C(C)(C)C)no3)CC2)cs1", "cytotoxicity at 10 µM": 3.64}, {"smiles": "CCN1CC(C(=O)N2CCc3cc(C(N)=O)n(C)c3C2)CCC1=O", "note": "(stereo unspecified)", "cytotoxicity at 10 µM": -44.6}, {"smiles": "O=C(CCc1c(F)cccc1F)N1CCCCC1Cn1cccn1", "note": "(stereo unspecified)", "cytotoxicity at 10 µM": -11.1}, {"smiles": "COCC1CN(Cc2ccncc2)Cc2nn(CC3CC3)cc21", "note": "(stereo unspecified)", "cytotoxicity at 10 µM": -73.7}, {"smiles": "NS(=O)(=O)c1cnn(-c2ccc(NC(=O)CC3CCCC3)cn2)c1", "cytotoxicity at 10 µM": 6.74}, {"smiles": "Cc1ncsc1C(=O)NCc1ccc(-c2n[nH]cc2C(=O)N(C)C)cc1", "cytotoxicity at 10 µM": 0.522}, {"smiles": "Cc1ccn2c(=O)cc(CSCC(=O)Nc3nnc(C(C)C)s3)nc2c1", "cytotoxicity at 10 µM": -8.93}, {"smiles": "CS(=O)(=O)N1C[C@H]2CC[C@@H](C1)N(C(=O)CCn1cnc3ccccc31)C2", "cytotoxicity at 10 µM": 4.11}, {"smiles": "Cc1ccc(NC(=O)NC(C)c2nc[nH]n2)cc1Cl", "note": "(stereo unspecified)", "cytotoxicity at 10 µM": -2.06}, {"smiles": "Cc1cc(C)n(CCC(=O)N2CCC(c3nc(C(C)C)no3)CC2)n1", "cytotoxicity at 10 µM": -16.1}, {"smiles": "CCC1(c2ccc(NS(=O)(=O)c3ccc(Cl)s3)cc2)CCC(=O)NC1=O", "note": "(stereo unspecified)", "cytotoxicity at 10 µM": 13.5}, {"smiles": "Cc1cc(C(=O)NCc2cc(C)oc2C)no1", "cytotoxicity at 10 µM": -9.98}, {"smiles": "Cc1ccc(NC2COC3(CCN(CC(C)C)CC3)C2)nn1", "note": "(stereo unspecified)", "cytotoxicity at 10 µM": -1}, {"smiles": "CCS(=O)(=O)N1CCCC2(CCCC(=O)N2C)C1", "note": "(stereo unspecified)", "cytotoxicity at 10 µM": 8.86}, {"smiles": "COc1cc(CN(C)C(=O)NCc2cccc3c2OCO3)ccc1SC", "cytotoxicity at 10 µM": -6.08}, {"smiles": "Cc1cc(C)n(CC2CCCN2C(=O)c2ccc3c(c2)COC3)n1", "note": "(stereo unspecified)", "cytotoxicity at 10 µM": 1.85}, {"smiles": "CCOc1ncccc1CNc1cc(COC)ncn1", "cytotoxicity at 10 µM": 6.41}, {"smiles": "CCn1c(SCC(=O)O)nnc1C(C)NC(=O)c1ccc(Cl)cc1", "note": "(stereo unspecified)", "cytotoxicity at 10 µM": 3.52}, {"smiles": "CC(C)c1cc(C(F)(F)F)n2nc(CCC(=O)O)nc2n1", "cytotoxicity at 10 µM": 5.97}, {"smiles": "CSc1ccccc1NC(=O)C1CN(C(=O)c2ccc3c(c2)OCO3)C1", "cytotoxicity at 10 µM": -12.3}, {"smiles": "Cc1cc(C)n(CCCC(=O)N2CC[C@H]3NCCC[C@]3(CO)C2)n1", "cytotoxicity at 10 µM": -0.862}, {"smiles": "Cc1noc(C)c1-c1cccc(CC2CCN(C(=O)CCC(=O)O)C2)n1", "note": "(stereo unspecified)", "cytotoxicity at 10 µM": -8.44}, {"smiles": "CC(C)N(C)S(=O)(=O)c1ccc2c(c1)CCN(C(=O)c1cccnn1)C2", "cytotoxicity at 10 µM": -1.22}, {"smiles": "Cc1cccc(N2CCN(C(=O)C3CC4(CCNCC4)CN3)CC2)n1", "note": "(stereo unspecified)", "cytotoxicity at 10 µM": -4.27}, {"smiles": "O=C1CO[C@H]2CN(S(=O)(=O)c3ccccc3)C[C@H]2N1c1ccccc1", "cytotoxicity at 10 µM": -2.6}, {"smiles": "CC(NS(=O)(=O)CC1(C#N)CCCC1)c1cccc(-n2cccn2)c1", "note": "(stereo unspecified)", "cytotoxicity at 10 µM": 3.15}, {"smiles": "Cc1cc(NC(=O)CSc2nc(=O)ccn2C(C)C)no1", "cytotoxicity at 10 µM": 0.841}, {"smiles": "CCn1cncc1C1CC(=O)Nc2c1c(C)nn2-c1ccc(C)cc1", "note": "(stereo unspecified)", "cytotoxicity at 10 µM": -8.23}, {"smiles": "CCN(CC)C(=O)[C@@H]1C[C@H](n2cc(-c3cccc(OC)c3)nn2)CN1", "cytotoxicity at 10 µM": 12.4}, {"smiles": "Cc1nc(C)n(CC2CCCCN2Cc2nc(-c3ccco3)no2)n1", "note": "(stereo unspecified)", "cytotoxicity at 10 µM": -10.6}, {"smiles": "CC(C)Nc1cccc(CNC(=O)N2CCC[C@@H]2CO)c1", "cytotoxicity at 10 µM": 1.96}, {"smiles": "CN(C)CC1CSCCCN1C(=O)c1ccsc1", "note": "(stereo unspecified)", "cytotoxicity at 10 µM": 5.09}, {"smiles": "CN1CCC(NCC2(O)CCCN(Cc3ccccc3F)C2=O)CC1", "note": "(stereo unspecified)", "cytotoxicity at 10 µM": -12.2}, {"smiles": "Cc1cnc(N2CCc3ncnc(N4CCN(C)CC4)c3CC2)nc1", "cytotoxicity at 10 µM": -1.73}, {"smiles": "O=C(C1CCC1)N1CCC2(CCN(Cc3cccc(F)c3)CC2)CC1", "cytotoxicity at 10 µM": -4.29}, {"smiles": "C1CCC(N2CCCN(c3nc(C4CC4)no3)CC2)C1", "cytotoxicity at 10 µM": -9.13}, {"smiles": "CS(=O)(=O)N1CCc2c(cccc2NC(=O)CC(F)(F)F)C1", "cytotoxicity at 10 µM": 5.06}, {"smiles": "NCc1ccc(Oc2cccc(Cl)c2Cl)cc1", "cytotoxicity at 10 µM": 7.25}, {"smiles": "Cc1ccccc1C(C(=O)O)N(C)CC1CCOCC1", "note": "(stereo unspecified)", "cytotoxicity at 10 µM": 3.88}, {"smiles": "CCc1nc(C2CCCN2CCC(=O)N2CCc3ccccc32)no1", "note": "(stereo unspecified)", "cytotoxicity at 10 µM": -23.7}, {"smiles": "CC(C)(C)SCCN1CC(=O)N2CC[C@@H](O)C[C@H]2C1=O", "cytotoxicity at 10 µM": 4.01}, {"smiles": "O=c1n(CCNCc2ccc(-c3ccccc3)cc2)nc2ccccn12", "cytotoxicity at 10 µM": 0.932}, {"smiles": "COc1ccccc1C(=O)NCc1n[nH]c(C)n1", "cytotoxicity at 10 µM": -0.519}, {"smiles": "CNS(=O)(=O)c1csc(C(=O)NCc2sccc2C)c1", "cytotoxicity at 10 µM": 4.63}, {"smiles": "Cc1nc(-c2nc(C(=O)N(C)C)c3ccccn23)cn1C(C)C", "cytotoxicity at 10 µM": -121}, {"smiles": "O=C(CC1OCCc2ccccc21)NCCn1cccc1", "note": "(stereo unspecified)", "cytotoxicity at 10 µM": 1.71}, {"smiles": "COc1cccc(C(=O)N2CCCC(CNS(C)(=O)=O)C2)c1", "note": "(stereo unspecified)", "cytotoxicity at 10 µM": -17.9}, {"smiles": "C[C@]1(O)CN(Cc2cccc(C(=O)O)c2)CC[C@@H]1Oc1cccc(F)c1", "cytotoxicity at 10 µM": -5.64}, {"smiles": "Cn1cc(CN2CCC(c3cc(COc4ccc(Cl)cc4)[nH]n3)C2)cn1", "note": "(stereo unspecified)", "cytotoxicity at 10 µM": 0.0085}, {"smiles": "CC(=O)Nc1cc(Br)cnc1OCC(F)(F)F", "cytotoxicity at 10 µM": 5.69}, {"smiles": "O=C(O)CCCN1C[C@@H](c2ccccc2F)[C@@]2(CCCCC(=O)N2)C1", "cytotoxicity at 10 µM": 4.6}, {"smiles": "CSC(C)C(=O)N(C)CC(=O)Nc1ccc(Br)cn1", "note": "(stereo unspecified)", "cytotoxicity at 10 µM": -7.18}, {"smiles": "CCn1c(C2CCN(C(=O)c3ccc4sc(C)nc4c3)CC2)n[nH]c1=O", "cytotoxicity at 10 µM": -18}, {"smiles": "Cc1cccc2nc(CN3CCCC3Cn3cccn3)cn12", "note": "(stereo unspecified)", "cytotoxicity at 10 µM": 0.893}, {"smiles": "CC(c1nc(C2CC2)no1)N(C)Cc1ccc(Cl)cc1", "note": "(stereo unspecified)", "cytotoxicity at 10 µM": 3.74}, {"smiles": "Cc1cccc(C)c1Nc1noc2c1CN(C(=O)c1c[nH]nc1C)CC2", "cytotoxicity at 10 µM": 6.22}, {"smiles": "COCCN1CCC(NC(=O)NCC2(c3cccc(F)c3)CC2)C1", "note": "(stereo unspecified)", "cytotoxicity at 10 µM": 5.59}, {"smiles": "O=C(CCNCC(F)(F)F)N1CCC(Nc2cccnn2)CC1", "cytotoxicity at 10 µM": -1.5}, {"smiles": "O=C1[C@H]2CN(Cc3ccc(F)cc3)C[C@H]2CN1c1cncnc1", "cytotoxicity at 10 µM": -2.32}, {"smiles": "COC(=O)[C@@H](Nc1nc(C2CCCC2)nc2c1cnn2C)[C@@H](C)O", "cytotoxicity at 10 µM": -50}, {"smiles": "CCOc1ccc(Cl)cc1CCNC(=O)c1ccc(=O)n(C)c1", "cytotoxicity at 10 µM": 3.31}, {"smiles": "CCC(=O)N1CCN(c2nc(C)nc3c(C)nn(C)c23)CC1", "cytotoxicity at 10 µM": 12.4}, {"smiles": "CN(C)c1cc(CNC(=O)NCC2(C)CCCS2)ccn1", "note": "(stereo unspecified)", "cytotoxicity at 10 µM": 6.64}, {"smiles": "Cc1nc(C)n(C2CCCN(C(=O)COc3cccc(C#N)c3)C2)n1", "note": "(stereo unspecified)", "cytotoxicity at 10 µM": 1.08}, {"smiles": "COC[C@]1(O)CCN(Cc2cnc(N3CCOCC3)nc2)CC1(C)C", "cytotoxicity at 10 µM": 1.4}, {"smiles": "Cc1nc(-c2c(-c3ccccc3)ncn2CCCN2CCOCC2)c[nH]1", "cytotoxicity at 10 µM": -6.76}, {"smiles": "COc1ccc(F)c(CN2CCCC3(CCN(S(C)(=O)=O)C3)C2)c1", "note": "(stereo unspecified)", "cytotoxicity at 10 µM": -2.93}, {"smiles": "Cc1cccc(Sc2nccn(C)c2=O)c1", "cytotoxicity at 10 µM": 3.52}, {"smiles": "NC(=O)Cn1cc(NC(=O)NCC2CCN(c3ccccc3)C2)cn1", "note": "(stereo unspecified)", "cytotoxicity at 10 µM": 1.95}, {"smiles": "Cc1cnn(C2CN(CC(=O)NCCCc3ccccc3)C2)c1", "cytotoxicity at 10 µM": 0.555}, {"smiles": "COCCN1CCN(c2cc(OC)ncn2)Cc2ccc(C)nc21", "cytotoxicity at 10 µM": -99.2}, {"smiles": "COc1cccc(CN2CCc3nc(C(=O)NCC(C)C)sc3CC2)c1", "cytotoxicity at 10 µM": 16.8}, {"smiles": "Fc1ccc(CN2CCO[C@H]3[C@H](Oc4ccccn4)CC[C@@H]32)cc1", "cytotoxicity at 10 µM": 6.44}, {"smiles": "CCOCC1COCCC12CCN(C(=O)C1=CCCCC1)CC2", "note": "(stereo unspecified)", "cytotoxicity at 10 µM": -3.09}, {"smiles": "CCCC1CCCN(C(=O)Nc2cccnc2OC)CC1", "note": "(stereo unspecified)", "cytotoxicity at 10 µM": 4.52}, {"smiles": "Cn1cc(CN2CCOC[C@H]2c2nc(C(C)(C)C)co2)c2ccccc21", "cytotoxicity at 10 µM": 1.21}, {"smiles": "O=C1CCC2(CCC(NCc3ccc4c(c3)OCO4)CC2)N1", "note": "(stereo unspecified)", "cytotoxicity at 10 µM": 1.97}]}]}
